Test results: ChEMBL document CHEMBL4823328, “Structure-Guided Design of d-Galactal Derivatives with High Affinity and Selectivity for the Galectin-8 N-Terminal Domain” (ACS Med Chem Lett, 2021)
The source made the active and inactive calls. No cut-off for these calls is given here.

How the values were obtained:
Galectin-2 = target: T1, Galectin-2 (Homo sapiens, UniProt P05162); assay: Binding affinity to human galectin-2 assessed as dissociation constant by competitive fluorescence polarization assay
T1 sequence (P05162 whole entry): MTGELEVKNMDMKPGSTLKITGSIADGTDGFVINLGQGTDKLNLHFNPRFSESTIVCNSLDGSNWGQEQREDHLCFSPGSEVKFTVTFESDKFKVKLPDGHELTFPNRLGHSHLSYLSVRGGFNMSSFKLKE

Galectin-7 [1] = target: T2, Galectin-7 (Homo sapiens, UniProt P47929); assay: Binding affinity to human galectin-7 assessed as dissociation constant by competitive fluorescence polarization assay
Homo sapiens [2] = species on record: Homo sapiens; assay: Selectivity for human galectin-8N over human galectin-3
Homo sapiens [3] = species on record: Homo sapiens; assay: Selectivity for human galectin-8N over human galectin-1
[4] = target: Galectin-1 (Homo sapiens) (UniProt P09382); assay: Binding affinity to human galectin-1 assessed as dissociation constant measured up to 1500 uM by competitive fluorescence polarization assay; conditions: dose microM <=1500
Galectin-9 [5] = target: T3, Galectin-9 (Homo sapiens, UniProt O00182); assay: Binding affinity to human galectin-9 N terminal domain assessed as dissociation constant measured up to 1500 uM by competitive fluorescence polarization assay; conditions: dose microM <=1500
Galectin-9 [6] = target: T3, Galectin-9; assay: Binding affinity to human galectin-9 C terminal domain assessed as dissociation constant measured up to 1500 uM by competitive fluorescence polarization assay; conditions: dose microM <=1500
Homo sapiens [7] = species on record: Homo sapiens; assay: Selectivity for human galectin-8N over human galectin-4 N terminal domain
Homo sapiens [8] = species on record: Homo sapiens; assay: Selectivity for human galectin-8N over human galectin-4 C terminal domain
Homo sapiens [9] = species on record: Homo sapiens; assay: Selectivity for human galectin-8N over human galectin-8 C terminal domain
Homo sapiens [10] = species on record: Homo sapiens; assay: Selectivity for human galectin-8N over human galectin-9 N terminal domain
Homo sapiens [11] = species on record: Homo sapiens; assay: Selectivity for human galectin-8N over human galectin-9 C terminal domain
Galectin-9 [12] = target: T3, Galectin-9; assay: Binding affinity to human galectin-9 C terminal domain assessed as dissociation constant by competitive fluorescence polarization assay
Homo sapiens [13] = species on record: Homo sapiens; assay: Selectivity for human galectin-8N over human galectin-2
[14] = target: T4, Galectin-2 (Homo sapiens) (UniProt P05162); assay: Binding affinity to human galectin-2 assessed as dissociation constant measured up to 1500 uM by competitive fluorescence polarization assay; conditions: dose microM <=1500
T4 sequence (whole entry): T1 sequence (P05162 whole entry)

[15] = target: T5, Galectin-8 (Homo sapiens) (UniProt O00214); assay: Binding affinity to human galectin-8 C terminal domain assessed as dissociation constant measured up to 1500 uM by competitive fluorescence polarization assay; conditions: dose microM <=1500
T5 sequence (whole entry): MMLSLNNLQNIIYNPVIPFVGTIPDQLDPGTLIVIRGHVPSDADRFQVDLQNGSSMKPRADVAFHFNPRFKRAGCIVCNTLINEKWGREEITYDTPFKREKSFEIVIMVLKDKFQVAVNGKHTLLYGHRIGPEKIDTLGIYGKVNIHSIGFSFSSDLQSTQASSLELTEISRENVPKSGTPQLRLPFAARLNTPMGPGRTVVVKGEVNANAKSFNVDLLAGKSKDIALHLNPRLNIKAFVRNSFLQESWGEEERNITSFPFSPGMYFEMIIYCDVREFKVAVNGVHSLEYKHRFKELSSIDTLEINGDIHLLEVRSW

[16] = target: T6, Galectin-4 (Homo sapiens) (UniProt P56470); assay: Binding affinity to human galectin-4 N terminal domain assessed as dissociation constant measured up to 1500 uM by competitive fluorescence polarization assay; conditions: dose microM <=1500
T6 sequence (whole entry): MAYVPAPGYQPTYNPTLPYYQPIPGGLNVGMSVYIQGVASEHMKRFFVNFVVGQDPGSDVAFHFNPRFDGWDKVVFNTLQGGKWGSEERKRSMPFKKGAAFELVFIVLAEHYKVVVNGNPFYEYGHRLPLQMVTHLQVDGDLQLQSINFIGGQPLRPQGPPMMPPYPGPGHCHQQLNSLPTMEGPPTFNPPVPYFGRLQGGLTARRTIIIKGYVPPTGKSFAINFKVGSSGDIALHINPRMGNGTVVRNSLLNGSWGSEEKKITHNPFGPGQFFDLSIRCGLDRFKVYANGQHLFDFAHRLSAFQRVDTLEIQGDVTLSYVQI

Galectin-7 [17] = target: T2, Galectin-7; assay: Binding affinity to human galectin-7 assessed as dissociation constant measured up to 1500 uM by competitive fluorescence polarization assay; conditions: dose microM <=1500
K562 = assay: Cytotoxicity against human K562 cells assessed as cell viability at 1 to 100 uM measured after 24 hrs by MTS assay; format: functional, cell-based; conditions: dose 1-100 µM
In short: (§1)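 MTS viability assay on human PBMCs and on the K562 and MDA-MB-231 cancer lines. The cancer lines were exposed to 1–100 μM compound, and PBMCs to concentrations up to 100 μM. Read-out was the MTS tetrazolium reduction signal.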

MDA-MB-231 = assay: Cytotoxicity against human MDA-MB-231 cells assessed as cell viability at 1 to 100 uM measured after 24 hrs by MTS assay; format: functional, cell-based; conditions: dose 1-100 µM; in short: as §1
[18] = Cytotoxicity against human PBMC cells assessed as cell viability upto 100 uM measured after 24 hrs by MTS assay; format: cell-based; in short: as §1
[19] = target: T5, Galectin-8 (Homo sapiens); assay: Antagonist activity at galactin-8 in human MDA-MB-231 cells assessed as reduction in IL-6 secretion at 10 uM measured after 24 hrs by flow cytometry relative to control; format: cell-based; parameters: scale not given: the % may be the effect or the level left
In short: (§2)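 MDA-MB-231 cells, which express galectin-8 endogenously, were incubated with the compounds at 10 or 100 μM. Secreted IL-6 and IL-8 were quantified in pg/mL and compared with untreated cells. Values are means ± SEM from three independent experiments, with significance tested against untreated controls. Cell viability at the same concentrations was checked separately by MTS assay.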

[20] = target: T5, Galectin-8 (Homo sapiens); assay: Antagonist activity at galactin-8 in human MDA-MB-231 cells assessed as reduction in IL-6 secretion at 100 uM measured after 24 hrs by flow cytometry relative to control; format: cell-based; parameters: scale not given: the % may be the effect or the level left; in short: as §2
[21] = target: T5, Galectin-8 (Homo sapiens); assay: Antagonist activity at galactin-8 in human MDA-MB-231 cells assessed as reduction in IL-8 secretion at 100 uM measured after 24 hrs by flow cytometry relative to control; format: cell-based; parameters: scale not given: the % may be the effect or the level left; in short: as §2
Galectin-8 = target: T7, Galectin-8 (Homo sapiens, UniProt O00214); assay: Binding affinity to human galectin-8 C terminal domain assessed as dissociation constant by competitive fluorescence polarization assay
T7 sequence (O00214 whole entry): T5 sequence (whole entry)

Galectin-4 [22] = target: T8, Galectin-4 (Homo sapiens, UniProt P56470); assay: Binding affinity to human galectin-4 C terminal domain assessed as dissociation constant by competitive fluorescence polarization assay
T8 sequence (P56470 whole entry): T6 sequence (whole entry)

Galectin-4 [23] = target: T8, Galectin-4; assay: Binding affinity to human galectin-4 N terminal domain assessed as dissociation constant by competitive fluorescence polarization assay
Galectin-9 [24] = target: T3, Galectin-9; assay: Binding affinity to human galectin-9 N terminal domain assessed as dissociation constant by competitive fluorescence polarization assay

Chain of Galectin-1 (Homo sapiens) (P09382 whole entry, the tested form may be a part): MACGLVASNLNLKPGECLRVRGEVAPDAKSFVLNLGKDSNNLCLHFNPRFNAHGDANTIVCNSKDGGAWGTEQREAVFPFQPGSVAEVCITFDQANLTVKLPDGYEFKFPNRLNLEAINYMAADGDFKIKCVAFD
T3 sequence (O00182 whole entry, the tested form may be a part): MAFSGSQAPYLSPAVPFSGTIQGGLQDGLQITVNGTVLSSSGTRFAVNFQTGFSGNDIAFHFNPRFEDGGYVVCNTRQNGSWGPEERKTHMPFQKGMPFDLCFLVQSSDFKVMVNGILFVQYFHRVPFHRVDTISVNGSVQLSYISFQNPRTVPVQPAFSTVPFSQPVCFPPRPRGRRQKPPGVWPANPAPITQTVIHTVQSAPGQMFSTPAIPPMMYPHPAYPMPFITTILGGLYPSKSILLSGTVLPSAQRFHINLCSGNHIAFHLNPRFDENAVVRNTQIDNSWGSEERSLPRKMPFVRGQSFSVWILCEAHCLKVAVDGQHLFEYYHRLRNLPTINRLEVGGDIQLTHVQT
T2 sequence (P47929 whole entry): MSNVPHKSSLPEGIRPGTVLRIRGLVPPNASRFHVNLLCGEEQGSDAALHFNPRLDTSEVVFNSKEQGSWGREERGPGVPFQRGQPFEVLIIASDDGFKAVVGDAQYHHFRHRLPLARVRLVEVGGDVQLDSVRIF

| Kd (Galectin-2) | Kd (Galectin-7 [1]) | Selectivity ratio (Homo sapiens [2]) | Selectivity ratio (Homo sapiens [3]) | Activity (Galectin-9 [5]) | Activity (Galectin-9 [6]) | Selectivity ratio (Homo sapiens [7]) | Selectivity ratio (Homo sapiens [8]) | Selectivity ratio (Homo sapiens [9]) | Selectivity ratio (Homo sapiens [10]) | Selectivity ratio (Homo sapiens [11]) | Selectivity ratio (Homo sapiens [13]) | Compound | other results |
| --- | --- | --- | --- | --- | --- | --- | --- | --- | --- | --- | --- | --- | --- |
| Not Active | Not Active | > 2 | > 2 | inactive | inactive | > 2 | > 2 | > 2 | > 2 | > 2 |  | COC(=O)c1ccc2nc(CO[C@@H]3C=CO[C@H](CO)[C@@H]3O)[nH]c2c1 | Activity [4]: inactive |
|  | Not Active | > 2 | > 2 |  | inactive | > 2 | > 2 | > 2 | > 2 | > 2 | > 2 | COC(=O)c1ccc2ccc(CO[C@@H]3C=CO[C@H](CO)[C@@H]3O)nc2c1 | Activity [4]: inactive; Activity [14]: inactive; Activity [15]: inactive |
|  |  | > 2 | > 2 |  | inactive | > 2 | > 2 | > 2 | > 2 | > 2 | > 2 | O=C(O)c1ccc2ccc(CO[C@@H]3C=CO[C@H](CO)[C@@H]3O)nc2c1 | Activity [16]: inactive; Activity (Galectin-7 [17]): inactive |
|  |  | > 2 | > 2 | inactive |  | > 2 | > 2 | > 2 | > 2 | > 2 | > 2 | O=C(O)c1ccc2nc(CO[C@@H]3C=CO[C@H](CO)[C@@H]3O)[nH]c2c1 | Kd (Galectin-8): Not Active; Activity (K562): inactive; Activity (MDA-MB-231): inactive; Activity [18]: Non-Toxic; Activity [4]: inactive; Activity (Galectin-7 [17]): inactive |
|  |  |  |  |  | inactive | > 2 | > 2 | > 2 | > 2 | > 2 | > 2 | Cn1c(CO[C@@H]2C=CO[C@H](CO)[C@@H]2O)nc2ccc(C(=O)O)cc21 | Activity (K562): inactive; Activity (MDA-MB-231): inactive; Activity [18]: Non-Toxic; Activity [20]: 65%; Activity [21]: 55%; Activity (Galectin-7 [17]): inactive |
| Not Active | Not Active | 0.95 | 1.4 | inactive | inactive | > 2 | > 2 | > 2 | > 2 | > 2 |  | Cn1c(CO[C@@H]2C=CO[C@H](CO)[C@@H]2O)nc2cc(C(=O)O)ccc21 |  |

Continued, molecule first:

| Compound | Kd (Galectin-2) | Kd (Galectin-7 [1]) | Selectivity ratio (Homo sapiens [2]) | Selectivity ratio (Homo sapiens [3]) | Activity (Galectin-9 [5]) | Activity (Galectin-9 [6]) | Selectivity ratio (Homo sapiens [7]) | Selectivity ratio (Homo sapiens [8]) | Selectivity ratio (Homo sapiens [9]) | Selectivity ratio (Homo sapiens [10]) | Selectivity ratio (Homo sapiens [11]) | Selectivity ratio (Homo sapiens [13]) | other results |
| --- | --- | --- | --- | --- | --- | --- | --- | --- | --- | --- | --- | --- | --- |
| COC(=O)c1ccc2nc(CO[C@@H]3C=CO[C@H](CO)[C@@H]3O)n(C)c2c1 | Not Active | Not Active | > 2 | > 2 | inactive |  | > 2 | > 2 | > 2 | > 2 |  |  | Kd (Galectin-9 [12]): Not Active |
| Cn1c(CO[C@@H]2[C@@H](O)[C@@H](Sc3ccc(Cl)c(Cl)c3)O[C@H](CO)[C@@H]2O)nc2ccc(C(=O)O)cc21 |  |  |  |  |  |  |  |  |  |  |  |  | Activity (K562): inactive; Activity (MDA-MB-231): inactive; Activity [18]: Non-Toxic; Activity [19]: 15%; Activity [20]: 65%; Activity [21]: 55% |
| OC[C@H]1OC=C[C@@H](O)[C@H]1O | Not Active | Not Active | > 2 | 1.2 | inactive |  | 1.8 | > 2 | > 2 | > 2 | > 2 |  |  |
| OC[C@H]1Oc2cc(Cc3ccc(F)cc3)cc3c2[C@@H](OC3)[C@H]1O | Not Active | Not Active | > 2 | > 2 |  |  | > 2 | > 2 |  | > 2 | > 2 |  | Kd (Galectin-4 [22]; read-out: Kd): > 3 mM; Kd (Galectin-8): Not Active |
| CCOC(=O)c1ccc2c(c1)nc(CO[C@@H]1C=CO[C@H](CO)[C@@H]1O)n2C | Not Active | Not Active | 0.99 | 1.2 |  |  |  |  | > 2 |  |  |  | Kd (Galectin-4 [23]): Not Active; Kd (Galectin-4 [22]): Not Active; Kd (Galectin-9 [24]): Not Active; Kd (Galectin-9 [12]): Not Active |
| CO[C@@H]1O[C@H](CO)[C@H](O)[C@H](O)[C@H]1O |  | Not Active |  |  |  |  |  |  |  |  |  |  |  |
